Shown are actives, neighbours in structure and some others; about 4.9% of the full set was active somewhere.
STAT3 blocker: reduces IL-6 driven STAT3 reporter signal; U3A cells, IL-6 STAT3-luciferase reporter, luminescence; host cell line lacks STAT1; inhibition, % at 5.5 µM; hit rate 0.89% among 190,000;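 active means inhibition above the mean inhibition across all screened compounds plus 3 SD, cut at about 44% in these data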
STAT1 blocker: STAT1 signaling inhibition; NIH 3T3 STAT1-luciferase reporter, IFN-gamma, luminescence; inhibition, % at 5.5 µM; hit rate 0.35% among 200,000; AID 920;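 active means inhibition above a set limit, the mean inhibition across all tested compounds plus 3 SD, cut at about 34% in these data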
STAT1 act: STAT1 signaling activation; NIH 3T3 STAT1-luciferase reporter, IFN-gamma, luminescence; 100% = IFN-gamma alone, no compound; activation (% of control), % at 5.5 µM; hit rate 2.6% among 200,000; AID 932;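 active means activation above the screen-wide mean activation plus 3 SD, cut at about 130% in these data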
NF-kB neuron act: compounds increasing NF-kB expression in human neuronal cells. NF-kB reporter expression; active compounds read high. fold change at 12.5 µM. hit rate 1.6% among 190,000. AID 1239; in the data active means fold change above about 3.3
STAT3 activator: STAT3 signaling activation | AID 871 | U3A cells, IL-6 STAT3-luciferase reporter, luminescence; 100% = signal with IL-6 EC80 alone | hit rate 0.91% among 190,000 | activation (% of control), % at 5.6 µM;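 active means activation above the screen-wide mean of compound activation plus 3 SD, cut at about 130% in these data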
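Test system: STAT3-luciferase reporter U3A cells; Detection: reporter luminescence signal; Times: 1 h compound pre-exposure, 6 h IL-6 stimulation, 37 °C; Benchmarks: IL-6-only high control; Also added: IL-6 stimulus at 33 ng/mL final.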
APP 5'UTR act: activates APP 5'UTR luciferase reporter. SH-SY5Y APP 5'UTR luciferase reporter, luminescence; zero percent = DMSO vehicle wells. activation, % at 2 µM. hit rate 1% among 190,000. AID 1276;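 active means activation above a set limit, based on mean plus 3 SD of controls, cut at about 140% in these data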
A number is an active result; - = inactive; . = no result given.

SMILES | STAT3 blocker | STAT1 blocker | STAT1 act | NF-kB neuron act | STAT3 activator | APP 5'UTR act
CSCCC(NC(=O)C1CCC(C)CC1)C(=O)NCCN1CCC(C)CC1 (stereo not drawn) | - | - | - | - | - | -
COc1ccc(-c2nnc(-c3ccc(N(C)C)cc3)o2)cc1 | - | - | - | - | - | -
O=C(CSc1nnc(-c2cccs2)o1)c1cccs1 | - | - | 141 | - | - | -
Cc1cccc(/C(N)=N/OC(=O)c2ccc(F)cc2)c1 | - | - | 140 | - | - | -
O=C1CCC([N+](=O)[O-])C(c2cc3c(cc2Cl)OCO3)N1 (stereo not drawn) | - | - | - | - | - | -
CCC(=O)N(CC)c1nc(-c2ccc(OC)cc2)cs1 | - | - | 143 | - | - | -
Nc1nc(COc2ccc3ccccc3c2)cs1 | - | - | 137.6 | - | - | -
CCOc1ccc(C(=O)Nc2cc(S(=O)(=O)Nc3ccccc3Cl)ccc2N2CCOCC2)cc1 | - | - | - | - | - | -
COc1ccc(Cl)cc1C(=O)Nc1ccc2c(c1)OCO2 | - | - | 135 | - | 151 | -
CN(/N=C/c1ccc([N+](=O)[O-])o1)c1ccccc1 | - | - | 135 | - | - | -
COCCSc1ccccc1C(=O)Nc1ccccc1C#N | - | - | - | - | - | -
O=C(CSc1nnc(-c2ccco2)o1)c1ccc(O)cc1O | - | - | - | - | - | -
COc1ccc(Cc2noc(CN3CCCN(Cc4ccc(F)cc4)CC3)n2)cc1OC | - | - | - | - | - | -
Cc1ccc(-c2nnc(Cc3ccc([N+](=O)[O-])cc3)o2)cc1 | - | - | - | - | - | 147.0
CC(C)(c1ccccc1)c1ccc(OCCn2cnc3ccccc3c2=O)cc1 | - | - | - | - | - | -
O=C(COC(=O)C(Cc1ccccc1)NC(=O)c1ccc(Cl)cc1)c1ccc(Cl)cc1 (stereo not drawn) | - | - | - | - | - | .
C/C(=C\C(=O)c1ccccc1)Nc1ccc(O)cc1 | - | - | 140 | 4.5 | - | -
S=C(N/N=C/c1ccc(Cl)cc1)N1CCOCC1 | - | - | 132 | - | - | -
Cc1cc(C(=O)COC(=O)c2ccncc2)c(C)n1Cc1ccco1 | - | - | 128.6 | - | - | -
O=C(/C=C/c1ccccc1)Nc1ccc(Br)cn1 | - | - | 142.3 | - | - | -
CCCCN1C=CC(=C2C(=O)c3ccccc3C2=O)C=C1 | 112 | 95 | - | - | - | -
CC(=O)c1c(C)[nH]c(C(=O)COc2ccc(C#N)cc2)c1C | - | - | - | - | - | -
O=C(Nc1ccccc1)n1ccc(-c2ccc(-n3ccnc3)cc2)n1 | - | - | - | - | - | -
O=C(Nc1ccc2c(c1)CCC2)C1CCN(c2c3c(nc4ncnn24)CCC3)CC1 | - | - | - | - | - | -
Cc1c(C(=O)N2CCOCC2)sc2nc(-c3ccccc3)cn12 | - | - | 133.9 | - | - | -
SMILES | STAT3 blocker | STAT1 blocker | STAT1 act | NF-kB neuron act | STAT3 activator | APP 5'UTR act
CCCCS/C(N)=N/N=C/c1cc(C)ccc1O | - | - | - | - | - | -
Cc1cc(OCC(=O)N2CCCCCC2)ccc1[N+](=O)[O-] | - | - | 137.5 | - | - | -
O=C(Nc1ccc(NC(=O)C2CCCCC2)nc1)c1cccs1 | - | - | 132 | - | - | -
O=C(CSc1nnc(CNC(=O)c2ccco2)o1)Nc1nc2ccccc2s1 | - | - | - | - | - | -
CCOC(=O)N1CCN(Cc2cc(Cl)c3cccnc3c2O)CC1 | - | - | - | - | - | -
COc1ccc(-c2nc(CS(=O)CC(=O)NCc3ccco3)c(C)o2)cc1 (stereo not drawn) | - | - | - | - | - | -
C=CCNC(=O)COC(=O)c1ccc(Cl)c(S(=O)(=O)N(Cc2ccccc2)c2ccccc2)c1 | - | - | - | - | - | -
Cc1ccccc1NC(=O)c1ccc(CN2CCC(Cc3ccccc3)CC2)cc1 | 50 | - | - | - | - | -
O=C(NCCN1CCOCC1)c1cc(-c2ccccc2)on1 | - | - | - | 6.26 | - | -
CCOC(=O)CC(NS(=O)(=O)Cc1ccccc1)c1ccc(C)cc1 (stereo not drawn) | - | - | - | - | - | -
COC(=O)c1sccc1NC(=O)Nc1ccc(Cl)c(Cl)c1 | - | - | 143.9 | - | - | -
COc1ccc(/C=C/C(=O)c2ccccc2O)cc1 | - | - | - | 4.97 | - | -
Cc1ccc(NC(=O)c2ccc(N3C(=O)C4CC=C(Cl)CC4C3=O)cc2)cc1 (stereo not drawn) | - | - | - | - | - | .
CCC(=O)Nc1ccc2c(c1)OCCO2 | - | - | - | - | - | -
COc1cccc(N2C(=O)C(c3ccccc3)=C(c3nc4ccccc4s3)C2NC(C)=O)c1 (stereo not drawn) | - | - | - | - | - | -
CCCCCCSc1nsc(NC(C)=O)n1 | - | - | 129.9 | - | - | -
Cc1ccccc1-n1cnc2cc(NCc3cccs3)ccc21 | - | - | - | - | - | -
O=C(NCCc1ccccc1)C(=Cc1ccc(C(=O)O)cc1)C(=O)NCCc1ccccc1 | - | - | - | - | - | -
C/C(O)=C\c1nc2ccccc2oc1=O | - | - | - | 3.6 | - | -
CC(C)C(=O)Nc1ccccc1C(=O)OCC(=O)c1ccc2c(c1)OCCO2 | - | - | 138.9 | - | - | -
O=C(N/N=C/c1ccc(Br)o1)c1ccc2c(c1)OCCO2 | - | - | 130.5 | - | - | -
Cn1c(SC2CCCCC2=O)nnc1-c1ccccc1F (stereo not drawn) | - | - | - | - | - | -
O=C(NC(=O)c1ccc(Cl)cc1)OC1CCCCC1 | - | - | - | - | - | -
O=C(c1cccs1)N1CCC(c2ccccc2)C1 (stereo not drawn) | - | - | 135 | - | - | -
CC(=O)c1c(C)[nH]c(C(=O)Nc2ccccc2N2CCOCC2)c1C | - | - | - | - | - | -
SMILES | STAT3 blocker | STAT1 blocker | STAT1 act | NF-kB neuron act | STAT3 activator | APP 5'UTR act
CCc1nnc(NS(=O)(=O)c2ccc(N/C=C/C(=O)c3ccc(OC)cc3)cc2)s1 | - | - | 136 | - | - | -
COCCCNC(=O)CN(c1cc(Cl)ccc1OC)S(C)(=O)=O | - | - | - | . | - | -
CNC(=O)NC(=O)C(C)OC(=O)c1c2c(nc3ccccc13)/C(=C/c1cccs1)CC2 (stereo not drawn) | - | - | 130 | - | - | -
COC(=O)c1c(-c2ccc(C)cc2)csc1NC(=O)c1c(-c2ccccc2)noc1C | - | - | - | - | - | -
CC(=O)c1cn(-c2ccc(Cl)cc2)c(=O)n(Cc2ccc(Br)cc2)c1=O | - | - | - | - | - | -
O=C(Nc1ccc2oc(=O)ccc2c1)c1cc2ccccc2o1 | - | - | 148 | - | - | -
Cc1nn(C(C)C)c(C)c1CN1CCN(Cc2ccsc2)C(CCO)C1 (stereo not drawn) | - | - | - | - | - | -
COc1cc(CC(=O)NNC(=O)c2cc(C)oc2C)cc(OC)c1OC | - | - | - | - | - | -
O=C(OCC1CC(c2ccccc2)=NO1)c1ccc(Cl)cc1 (stereo not drawn) | - | - | - | - | - | -
